Results: the M2OR odorant receptor database

Legend:
Settings in all cases: stereoisomer not certain
OR10G2 (Homo sapiens) = biological target: T1, OR10G2 (Homo sapiens) (UniProt Q8NGC3)
T1 sequence (whole entry): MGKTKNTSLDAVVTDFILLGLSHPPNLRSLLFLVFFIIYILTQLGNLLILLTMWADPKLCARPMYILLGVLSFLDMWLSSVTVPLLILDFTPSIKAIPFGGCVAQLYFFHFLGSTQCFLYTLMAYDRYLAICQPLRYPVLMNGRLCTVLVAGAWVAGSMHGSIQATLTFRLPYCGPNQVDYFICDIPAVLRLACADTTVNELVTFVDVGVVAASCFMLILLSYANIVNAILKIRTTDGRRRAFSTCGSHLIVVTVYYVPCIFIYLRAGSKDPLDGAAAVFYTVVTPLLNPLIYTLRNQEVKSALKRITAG
Procedure, shortened: (§1)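 Each entry records the cell line, G-protein, co-transfected protein and tags used. Methods varied with the source, often transient luciferase assays in mammalian cell lines. A receptor–molecule pair is called responsive (active) if the original authors judged its signal statistically different from baseline and non-responsive (inactive) otherwise.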

OR10G3 (Homo sapiens) = biological target: T2, OR10G3 (Homo sapiens) (UniProt Q8NGC4)
T2 sequence (whole entry): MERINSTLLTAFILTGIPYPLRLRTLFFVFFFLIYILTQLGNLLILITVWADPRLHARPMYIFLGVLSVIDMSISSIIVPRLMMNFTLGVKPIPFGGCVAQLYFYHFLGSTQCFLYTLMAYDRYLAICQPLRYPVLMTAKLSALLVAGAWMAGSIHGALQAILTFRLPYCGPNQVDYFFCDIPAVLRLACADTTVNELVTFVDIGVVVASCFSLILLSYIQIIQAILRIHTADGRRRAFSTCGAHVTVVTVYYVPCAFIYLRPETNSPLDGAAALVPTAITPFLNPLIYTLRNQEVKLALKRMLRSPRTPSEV
Procedure, shortened: as §1

OR10G4 (Homo sapiens) = biological target: T3, OR10G4 (Homo sapiens) (UniProt Q8NGN3)
T3 sequence (whole entry): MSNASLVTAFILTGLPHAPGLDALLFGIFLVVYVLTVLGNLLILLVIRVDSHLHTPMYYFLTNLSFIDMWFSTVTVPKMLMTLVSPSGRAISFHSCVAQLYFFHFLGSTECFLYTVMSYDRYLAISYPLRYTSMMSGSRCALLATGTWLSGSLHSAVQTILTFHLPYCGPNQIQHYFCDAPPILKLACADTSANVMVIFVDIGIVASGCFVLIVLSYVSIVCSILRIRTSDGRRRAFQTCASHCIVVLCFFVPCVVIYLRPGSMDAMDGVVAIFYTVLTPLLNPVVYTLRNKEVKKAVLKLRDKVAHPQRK
Procedure, shortened: as §1

OR10G6 (Homo sapiens) = biological target: T4, OR10G6 (Homo sapiens) (UniProt Q8NH81)
T4 sequence (whole entry): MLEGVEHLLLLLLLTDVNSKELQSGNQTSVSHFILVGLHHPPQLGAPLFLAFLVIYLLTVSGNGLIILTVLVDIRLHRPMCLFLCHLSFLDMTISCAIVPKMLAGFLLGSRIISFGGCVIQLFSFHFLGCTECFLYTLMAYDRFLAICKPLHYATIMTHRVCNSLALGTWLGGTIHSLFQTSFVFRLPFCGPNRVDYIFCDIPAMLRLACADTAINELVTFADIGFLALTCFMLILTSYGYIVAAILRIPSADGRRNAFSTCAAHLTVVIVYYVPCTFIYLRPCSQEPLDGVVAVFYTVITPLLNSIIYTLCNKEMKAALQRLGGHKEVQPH
Procedure, shortened: as §1

OR10G7 (Homo sapiens) = biological target: T5, OR10G7 (Homo sapiens) (UniProt Q8NGN6)
T5 sequence (whole entry): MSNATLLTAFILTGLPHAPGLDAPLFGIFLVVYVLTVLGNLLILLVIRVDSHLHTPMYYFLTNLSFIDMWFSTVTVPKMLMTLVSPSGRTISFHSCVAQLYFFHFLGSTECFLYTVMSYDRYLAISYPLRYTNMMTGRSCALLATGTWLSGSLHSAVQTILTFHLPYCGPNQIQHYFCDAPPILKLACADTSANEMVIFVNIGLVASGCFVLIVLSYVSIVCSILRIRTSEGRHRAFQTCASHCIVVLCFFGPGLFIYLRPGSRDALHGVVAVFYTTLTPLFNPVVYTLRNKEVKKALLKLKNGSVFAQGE
Procedure, shortened: as §1

OR10G8 (Homo sapiens) = biological target: T6, OR10G8 (Homo sapiens) (UniProt Q8NGN5)
T6 sequence (whole entry): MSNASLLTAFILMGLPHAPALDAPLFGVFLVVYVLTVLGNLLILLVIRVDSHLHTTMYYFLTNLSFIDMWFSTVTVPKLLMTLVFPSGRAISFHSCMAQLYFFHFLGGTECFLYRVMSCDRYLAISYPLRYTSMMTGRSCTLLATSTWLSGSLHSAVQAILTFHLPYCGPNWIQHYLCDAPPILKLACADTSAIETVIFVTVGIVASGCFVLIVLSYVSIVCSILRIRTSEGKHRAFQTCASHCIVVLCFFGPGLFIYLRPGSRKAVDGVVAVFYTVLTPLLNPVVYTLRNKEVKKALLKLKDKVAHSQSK
Procedure, shortened: as §1

OR10G9 (Homo sapiens) = biological target: T7, OR10G9 (Homo sapiens) (UniProt Q8NGN4)
T7 sequence (whole entry): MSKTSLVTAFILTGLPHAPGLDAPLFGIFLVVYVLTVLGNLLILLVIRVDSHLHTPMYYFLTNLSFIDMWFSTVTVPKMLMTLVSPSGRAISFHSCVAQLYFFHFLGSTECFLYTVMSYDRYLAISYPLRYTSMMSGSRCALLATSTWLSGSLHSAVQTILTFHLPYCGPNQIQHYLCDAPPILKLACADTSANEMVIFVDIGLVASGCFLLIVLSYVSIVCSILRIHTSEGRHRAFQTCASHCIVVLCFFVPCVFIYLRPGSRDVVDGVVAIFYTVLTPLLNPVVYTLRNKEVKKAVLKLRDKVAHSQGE
Procedure, shortened: as §1

OR10H1 (Homo sapiens) = biological target: T8, OR10H1 (Homo sapiens) (UniProt Q9Y4A9)
T8 sequence (whole entry): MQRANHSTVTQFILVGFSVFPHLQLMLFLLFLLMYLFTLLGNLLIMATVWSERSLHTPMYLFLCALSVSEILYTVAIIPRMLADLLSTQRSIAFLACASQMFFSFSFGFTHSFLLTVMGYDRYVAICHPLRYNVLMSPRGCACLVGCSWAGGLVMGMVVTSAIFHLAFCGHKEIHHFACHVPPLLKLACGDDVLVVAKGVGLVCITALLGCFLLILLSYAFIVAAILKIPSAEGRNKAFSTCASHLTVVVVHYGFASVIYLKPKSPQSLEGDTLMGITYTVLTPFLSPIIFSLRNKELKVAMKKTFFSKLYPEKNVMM
Procedure, shortened: as §1

OR10H2 (Homo sapiens) = biological target: T9, OR10H2 (Homo sapiens) (UniProt O60403)
T9 sequence (whole entry): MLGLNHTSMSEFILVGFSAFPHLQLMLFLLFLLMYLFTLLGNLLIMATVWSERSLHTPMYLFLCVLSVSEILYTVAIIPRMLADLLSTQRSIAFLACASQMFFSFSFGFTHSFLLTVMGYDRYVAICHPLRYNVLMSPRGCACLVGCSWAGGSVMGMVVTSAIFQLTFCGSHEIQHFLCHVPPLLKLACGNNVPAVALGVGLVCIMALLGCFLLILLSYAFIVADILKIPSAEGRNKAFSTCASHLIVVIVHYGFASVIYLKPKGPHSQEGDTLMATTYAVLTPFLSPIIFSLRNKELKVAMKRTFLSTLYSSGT
Procedure, shortened: as §1

Measured: odorant receptor agonist call

CCCCCC(=O)C(C)C(C)=O (centres undefined)
inactive: all assays above
